PfG6PD inh = PfG6PD (Plasmodium falciparum) enzyme inhibition; PfGluPho enzyme, NADPH resazurin-diaphorase fluorescence; inhibition, % at 20 µM; 350,000 tested, 0.78% active; AID 504690;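 active means inhibition reaching at least a set limit at 20 µM in the primary screen, cut at about 59% in these data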
Lmaj promast = reduces viability of Leishmania major promastigotes; resazurin fluorescence viability; inhibition, % at 10 µM; 200,000 tested, 9% active; AID 1063;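 further: promastigotes grown with compound for 44 hours at 28 °C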
Redox H2O2 prof = compounds producing H2O2 with reducing agent – biochemical, NIH compound library profiling, artefact control for MLSCN library redox annotation, primary screen; DTT-dependent redox cycling H2O2, phenol red/HRP absorbance; 100% = 100 µM peroxide control, 0% = buffer; activation, % at 10 µM; 200,000 tested, 0.03% active; AID 878;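 active means activation of at least 50% relative to the plate's high and low controls in the primary single-dose screen; inactive means activation below 50%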;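 further: compound incubated with DTT at 0.8 mM final as the reducing agent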
G6PDH CS = L. mesenteroides G6PDH inhibition counter-screen | inhibition, % at 5 µM | 200,000 tested, 0.12% active | Purified L. mesenteroides G6PDH, diaphorase/resazurin coupled fluorescence, 45 min
Diaph act CS = diaphorase activation or chemical reduction counter-screen; activation factor at 20 µM; 190,000 tested, 0.005% active; Diaphorase/resazurin coupled assay, resorufin fluorescence, 16 min; active compounds read high; 1 = vehicle wells, 0 = NADH-free wells;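 active means diaphorase activity raised at least twofold by the compound at 20 µM; inactive means activation factor below 2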
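Measured by – red resorufin fluorescence at 544/590 nm excitation/emission · Test system – Clostridium kluyveri diaphorase, purified enzyme · Incubation – reaction time 16 min, room temperature · Buffer or medium – 50 mM HEPES pH 7.4 with 4.542 mM MgCl2, 0.005% Tween 20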
Diaphorase inh = diaphorase inhibition or chemical oxidation counter-screen. inhibition, % at 20 µM. 190,000 tested, 0.69% active. diaphorase resazurin-to-resorufin fluorescence, NADH, 16 min; bacterial (C. kluyveri) enzyme, not human;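 active means primary screen inhibition at 20 µM above a set limit, cut at about 50% in these data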
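System: Diaphorase enzyme from Clostridium kluyveri | Amount: Enzyme working solution with 0.14 U/mL diaphorase | Benchmarks: No-NADH positive control and DMSO neutral control | Signal: Fluorescence of resorufin formed from resazurin, Ex 544/Em 590 nm | Schedule: 16-min room-temperature incubation before reading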
Of the large screens only hits and unclear results are named; the others gave an inactive call. Shown is part of a subset that was picked to be rich in hits. Unless noted, no stated cut-off is given here; in the data, active means inhibition above about 50%; inactive means the rest.

COCCN1CN(S(=O)(=O)c2ccc(Cl)cc2)c2nc3ccccc3nc21	Lmaj promast 77
O=C(NCC(=O)N1CCN(c2ccccc2)CC1)c1ccco1	none (no result: Lmaj promast, Redox H2O2 prof, G6PDH CS, Diaph act CS, Diaphorase inh)
COC(=O)c1c(NC(=O)CSc2nc3nc(C)cc(C)n3n2)sc(C)c1C	Lmaj promast 52.1
Cc1cc(C)c(Cn2cnc(-c3ccc([N+](=O)[O-])cc3)c2)c(C)c1	none
O=C(c1ccc(S(=O)(=O)N2CCCCC2)cc1)N1CCN(Cc2ccc3c(c2)OCO3)CC1	Lmaj promast 98.4
Cc1ccc2ncnc(Nc3cccc(C(=O)O)c3)c2c1	none
O=[N+]([O-])c1cc(S(=O)(=O)c2ccc(N3CCCCC3)c([N+](=O)[O-])c2)ccc1N1CCCCC1	Lmaj promast 95
COc1ccc(C=O)cc1COc1c(F)c(F)cc(F)c1F	Lmaj promast 99
CC1CCCCC1NC(=O)/C(C#N)=C/c1ccccc1F (stereo not given)	Lmaj promast 100
CCc1ccc(NC(=O)CSc2nnc(-c3cnccn3)n2C)cc1	none (no result: Lmaj promast, Redox H2O2 prof, G6PDH CS, Diaph act CS, Diaphorase inh)
CCC(=O)Nc1cccc(-c2cnc3ccccc3n2)c1	none
O=C(NNC(=O)c1ccccc1[N+](=O)[O-])c1ccc(NS(=O)(=O)c2cccs2)cc1	none (no result: Lmaj promast, Redox H2O2 prof, G6PDH CS, Diaph act CS, Diaphorase inh)
CCN(CC)S(=O)(=O)c1ccc(-n2cnnn2)c(C)c1	none
CC(=O)c1c(C)[nH]c(C(=O)OCC(=O)NCc2cccs2)c1C	none (no result: Lmaj promast, Redox H2O2 prof, G6PDH CS, Diaph act CS, Diaphorase inh)
CCN1CCn2c3c(c4cc(Cl)ccc42)CCCC31 (stereo not given)	Lmaj promast 54.4
COc1cccc(/C=N/NC(=O)Cn2nc(C)c([N+](=O)[O-])c2C)c1O	Lmaj promast 81.9
O=C(CCSCc1ccccc1F)NCc1ccc(F)cc1	none (no result: Lmaj promast, Redox H2O2 prof, G6PDH CS, Diaph act CS, Diaphorase inh)
O=C(O)CCn1c(SCCc2ccccc2)nc2ccccc21	none (no result: Lmaj promast, Redox H2O2 prof, G6PDH CS, Diaph act CS, Diaphorase inh)
CCCCn1c(N2CCC(Cc3ccccc3)CC2)nc2c1c(=O)[nH]c(=O)n2C	Lmaj promast 78.4
O=C(c1ccc(Cl)c(S(=O)(=O)Nc2ccccc2C(=O)N2CCc3ccccc3C2)c1)N1CCc2ccccc2C1	Lmaj promast 78
O=C(O)CCN1C(=O)S/C(=C\c2cccnc2)C1=O	none (no result: Lmaj promast, Redox H2O2 prof, G6PDH CS, Diaph act CS, Diaphorase inh)
O=C(Cn1c(=O)oc2cc(S(=O)(=O)N3CCCC3)ccc21)N1CCN(C2CCCCC2)CC1	Lmaj promast 84.8
O=C(N/N=C/c1c(O)ccc2ccccc12)c1[nH]ncc1Br	Lmaj promast 99.8
CCn1c2ccccc2c2cc(C3C(C#N)=C(N)Oc4n[nH]c(COC)c43)ccc21 (stereo not given)	Lmaj promast 89
CCOC(=O)C1(CCOc2ccccc2)CCN(Cc2ccc(NC(C)=O)cc2)CC1	Lmaj promast 86.7
CC(Sc1nnc(C(C)Oc2ccccc2F)o1)C(=O)NCc1ccc2c(c1)OCO2 (stereo not given)	none (no result: Lmaj promast, Redox H2O2 prof, G6PDH CS, Diaph act CS, Diaphorase inh)
CC(=O)Nc1ccc(S(=O)(=O)N2CCCCC2c2cccnc2)cc1 (stereo not given)	none
O=C(Cn1cc2c(n1)CCCCC2)NC1CCCCCC1	none
CC(C)C(C)NC(=O)COc1ccc(S(=O)(=O)N2CCOCC2)cc1[N+](=O)[O-] (stereo not given)	none
COC(=O)c1cc2cc(NS(=O)(=O)c3ccc(C)cc3)ccc2s1	Lmaj promast 100.3
COc1ccc(OC)c(Nc2nc(-c3sc(NC(=O)CC(C)C)nc3C)cs2)c1	Lmaj promast 81
O=C(N/C(=C/c1cccc([N+](=O)[O-])c1)C(=O)N1CCCCCC1)c1cccs1	Lmaj promast 61.4
COc1ccc(C2C3=C(CCCC3=O)Nc3ccc4ncccc4c32)cc1OC (stereo not given)	Lmaj promast 75
CCN(CC)c1ccc2c(Cl)c(Br)c(=O)oc2c1	Lmaj promast 69
c1ccc(Cc2noc(CN3CCC(CN4CCOCC4)CC3)n2)cc1	none
c1ccc2c(c1)OCC(c1csc3ncnc(N4CCCCC4)c13)O2 (stereo not given)	none
CC(C)S(=O)(=O)C1=NSC2=NC(=O)/C(=C\c3ccc(-c4cccc(C(=O)O)c4)o3)C(=N)N21	Diaphorase inh 74.3
O=c1c2ccccc2nc(N/N=C/c2c(O)ccc3ccccc23)n1O	Lmaj promast 100
C=CCN1C(=Nc2cccnc2)SCC1(O)c1ccc(C)cc1 (stereo not given)	Lmaj promast 61 (no result: PfG6PD inh)
O=C(COC(=O)c1ccc(F)c(S(=O)(=O)N2CCCCC2)c1)NCc1ccc(F)cc1	none
O=C(Nc1ccc2c(c1)OCO2)C1CCCCN1S(=O)(=O)c1ccccc1 (stereo not given)	Lmaj promast 65
COc1ccc(S(=O)(=O)Nc2ccccc2C(=O)N2CCOCC2)cc1Br	none (no result: Lmaj promast, Redox H2O2 prof, G6PDH CS, Diaph act CS, Diaphorase inh)
Cc1ccccc1CCN(C(=O)Cn1nnc2ccccc21)C(C(=O)NCC1CCCO1)c1nc2ccccc2n1C (stereo not given)	none
Cc1cc(C)cc(NC(=O)N2CCN(C/C=C/c3ccccc3)CC2)c1	none
N#C/C(=C\c1cccc([N+](=O)[O-])c1)C(=O)NCc1ccc(Cl)cc1	Lmaj promast 51
CCOC(=O)C1(CCc2ccccc2)CCN(C2Cc3ccccc3C2)CC1	Lmaj promast 80.7
O=C(COC(=O)c1ccccc1O)NC(=O)NCc1ccccc1	none (no result: Lmaj promast, Redox H2O2 prof, G6PDH CS, Diaph act CS, Diaphorase inh)
O=C(NCCCl)Nc1cccc(Br)c1	none
Cc1c(Cl)cccc1NC(=O)c1cccc(OC(F)F)c1	Lmaj promast 99
COc1ccc(/C=C(\C#N)C(=O)NCCc2ccccc2)cc1OCc1ccccc1	Lmaj promast 96
COCCNc1oc(/C=C/c2ccccc2)nc1C#N	none (no result: Lmaj promast, Redox H2O2 prof, G6PDH CS, Diaph act CS, Diaphorase inh)
COc1cc(-c2ccc3oc(-c4cccc(C)c4)c(C#CC4(O)CCCCC4)c3c2)cc(OC)c1OC	none (no result: Lmaj promast, Redox H2O2 prof, G6PDH CS, Diaph act CS, Diaphorase inh)
CCOC(=O)C1CC2=C(CC(C)(C)CC2=O)N(CCOC)C1=O (stereo not given)	none (no result: Lmaj promast, Redox H2O2 prof, G6PDH CS, Diaph act CS, Diaphorase inh)
O=C(c1ccc(F)cc1)C(CN1CCOCC1)c1ccccc1 (stereo not given)	Lmaj promast 101
CCC(=O)NC(c1ccccc1OC)c1ccc2cccnc2c1O (stereo not given)	Lmaj promast 100.2
CC(=O)NCCOc1cccc(OCCNC(C)=O)c1	none
O=C(CN(C(=O)c1ccc(Cl)cc1)C1CCCCC1)Nc1ccc(Cl)c([N+](=O)[O-])c1	Lmaj promast 85
O/C(=C\c1nc2ccccc2nc1/C=C(\O)c1ccccc1)c1ccccc1	Lmaj promast 98.1, G6PDH CS 50.8
